Measured values taken from ChEMBL document CHEMBL2069224, “Synthesis and cytotoxic activity of non-naturally substituted 4-oxycoumarin derivatives” (Bioorg Med Chem Lett, 2012).
Values after ≈ are worked out from the molar mass of the structure shown. Active and inactive are the calls of the source. The calls are words filed in the database; no cut-off is given here.

Legend:
[1] = tested on: HL-60; assay: Cytotoxicity against human HL60 cells assessed as cell viability at 10 uM after 72 hrs by WST1 assay relative to control; format: functional; conditions: HL-60, 72 h, read-out: Activity
Procedure, shortened: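 Suspension HL-60 cells were kept in IMDM with 20% FBS, L-glutamine and antibiotics at 37 °C under 5% CO2. They were seeded without an attachment wait and exposed 72 h to a single 10 µM concentration. WST-1 was added at 1/10 volume, incubated 60 min at 37 °C, and formazan read at 450 nm. Viability is given as % of vehicle-treated cells, from three independent experiments in triplicate.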

[2] = tested on: MCF7; assay: Cytotoxicity against human MCF7 cells assessed as cell viability at 10 uM after 72 hrs by WST1 assay relative to control; format: functional; conditions: MCF7, 72 h, read-out: Activity
Procedure, shortened: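 After 24 h attachment, MCF-7 cells (RPMI 1640, 10% FBS, L-glutamine, antibiotics, 37 °C, 5% CO2) were exposed 72 h to a single 10 µM concentration. WST-1 was added at 1/10 volume, incubated 60 min at 37 °C, and absorbance read at 450 nm. Viability is expressed as % of vehicle-treated cells, from three independent experiments each in triplicate.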

[3] = tested on: N2a; assay: Cytotoxicity against mouse Neuro2a cells after 72 hrs by WST1 assay in presence of 10% FBS; format: functional, cell-based
Procedure, shortened: (§1)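 Cells were cultured with 10% FBS. Viability runs used 10% or 20% FBS and 72 h exposure over 0.01–100 µM. WST-1 cleavage to formazan was read at 450 nm. % viable cells vs vehicle was fitted by nonlinear least squares to give IC50.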

[4] = tested on: MCF7; assay: Cytotoxicity against human MCF7 cells after 72 hrs by WST1 assay in presence of 20% FBS; format: functional, cell-based; conditions: MCF7, 72 h
Procedure, shortened: (§2)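 MCF-7 cells from ATCC were grown in RPMI 1640 with 10% FBS, 2 mM L-glutamine and antibiotics at 37 °C under 5% CO2. They were seeded in 96-well plates, allowed to attach 24 h, then treated 72 h at 0.01–100 µM in 10% or 20% FBS. WST-1 was added at 1/10 volume for 60 min at 37 °C and A450 read. IC50 came from nonlinear least-squares fitting of % viability vs vehicle.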

[5] = tested on: HL-60; assay: Cytotoxicity against human HL60 cells after 72 hrs by WST1 assay in presence of 20% FBS; format: functional, cell-based; conditions: HL-60, 72 h
Procedure, shortened: (§3)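 HL-60 cells from ATCC were grown in IMDM with 2 mM L-glutamine, 20% FBS, amphotericin B, penicillin and streptomycin at 37 °C under 5% CO2. Suspension cells were seeded without an attachment wait, then treated 72 h at 0.01–100 µM in 10% or 20% FBS. WST-1 was added at 1/10 volume for 60 min at 37 °C and A450 read. IC50 came from a nonlinear least-squares fit of % viable cells vs vehicle.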

[6] = tested on: HL-60; assay: Cytotoxicity against human HL60 cells after 72 hrs by WST1 assay in presence of 10% FBS; format: functional, cell-based; procedure, shortened: as §3
[7] = Cytotoxicity against mouse Neuro2a cells after 72 hrs by WST1 assay in presence of 20% FBS; format: functional, cell-based; conditions: N2a; procedure, shortened: as §1
[8] = tested on: U-937; assay: Cytotoxicity against human U937 cells after 72 hrs by WST1 assay in presence of 20% FBS; format: functional, cell-based; conditions: U-937, 72 h; procedure, shortened: as §1
[9] = tested on: U-937; assay: Cytotoxicity against human U937 cells after 72 hrs by WST1 assay in presence of 10% FBS; format: functional, cell-based; procedure, shortened: as §1
[10] = Solubility of the compound in RPMI 1640 medium by microscopic analysis; format: physicochemical
Procedure, shortened: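 Compound solubility in the assay medium was judged by microscopic inspection.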

[11] = tested on: MCF7; assay: Cytotoxicity against human MCF7 cells after 72 hrs by WST1 assay in presence of 10% FBS; format: functional, cell-based; procedure, shortened: as §2

Row | Structure (SMILES) | viability at 10 µM [1] | viability at 10 µM [2] | also measured
1 | COc1ccc(-c2c(O)c3ccccc3oc2=O)c(OC)c1 | 100% | 91.9% | 
2 | COc1cc(OC)c2c(O)cc(=O)oc2c1 | 23.2% | 17.1% | Activity [3]: Active; IC50 [4]: 2.1 µM; IC50 [5]: 2 µM; Activity [6]: Active; IC50 [7]: 0.55 µM; IC50 [8]: 0.21 µM; Activity [9]: Active; solubility [10]: 20 µM (≈ 4.44 µg/mL); Activity [11]: Active
3 | Cc1ccc2oc(=O)c(-c3ccccc3)c(O)c2c1 | 73.9% | 72.6% | 
4 | O=c1cc(OCc2ccccc2)c2ccccc2o1 | 72.7% | 95% | 
5 | Cc1ccc2oc(=O)c(-c3ccccc3)c(OCc3ccccc3)c2c1 | 92.3% | 53.5% | 
6 | COc1ccc(-c2c(O)c3cc(C)ccc3oc2=O)cc1 | 83.9% | 106% | 
7 | COc1ccc2c(O)cc(=O)oc2c1OC | 28.9% | 114% | Activity [3]: Active; IC50 [4]: 62.3 µM; IC50 [5]: 9.1 µM; Activity [6]: Active; IC50 [7]: 1.4 µM; IC50 [8]: 4.3 µM; Activity [9]: Active; solubility [10]: 100 µM (≈ 22.2 µg/mL)
8 | O=c1oc2ccccc2c(O)c1-c1ccccc1 | 73.4% | 96.7% | 
9 | O=c1oc2ccccc2c(OCc2ccccc2)c1-c1ccccc1 | 94.7% | 113% | 
10 | COc1ccc(-c2c(O)c3ccccc3oc2=O)cc1 | 86.6% | 115% | 
11 | CC/C(=C(\c1ccccc1)c1ccc(OCCN(C)C)cc1)c1ccccc1 [TAMOXIFEN] |  |  | IC50 [4]: 8.6 µM; IC50 [5]: 14.3 µM
12 | Cc1ccc2oc(=O)cc(OCc3ccccc3)c2c1 | 76% | 104% | 
13 | COc1ccc(-c2c(O)c3cc(C)ccc3oc2=O)c(OC)c1 | 74.4% | 69% | 
14 | O=c1ccc2ccccc2o1 [COUMARIN] |  |  | IC50 [4]: > 50 µM; IC50 [5]: > 50 µM; IC50 [7]: > 50 µM; IC50 [8]: > 50 µM
